Reference: ChEMBL document CHEMBL5058577, “EUbOPEN Chemogenomics Library 2 (Multiplex)” (2022)

Test system: Fibroblast
Test: Multiplex assay against human fibroblast
Type: toxicity, cell-based
Summary of the method: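 Live cells carried four stains from seeding: Hoechst33342, BioTracker Green Microtubule Cytoskeleton Dye, MitoTracker Red and Annexin V Alexa Fluor 680. They were imaged on a CQ1 microscope at 37°C and 5% CO2 after compound addition. Using CellPathfinder machine-learning gating, cells were split into Hoechst high-intensity objects or normal cells, normal cells into healthy, pyknosed or fragmented nuclei, and pyknosed cells into mitotic or apoptotic; tubulin, mitochondrial-mass and membrane-permeability phenotypes are per cents of healthy-nucleus cells.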

[1] = 12 h, 1 µM, compound concentration 1 uM, replicate 1
[2] = 12 h, 1 µM, compound concentration 1 uM, replicate 2
[3] = 12 h, 10 µM, compound concentration 10 uM, replicate 1
[4] = 12 h, 10 µM, compound concentration 10 uM, replicate 2
[5] = 24 h, 1 µM, compound concentration 1 uM, replicate 1
[6] = 24 h, 1 µM, compound concentration 1 uM, replicate 2
[7] = 24 h, 10 µM, compound concentration 10 uM, replicate 1
[8] = 24 h, 10 µM, compound concentration 10 uM, replicate 2
[9] = 48 h, 1 µM, compound concentration 1 uM, replicate 1
[10] = 48 h, 1 µM, compound concentration 1 uM, replicate 2
[11] = 48 h, 10 µM, compound concentration 10 uM, replicate 1
[12] = 48 h, 10 µM, compound concentration 10 uM, replicate 2

Cc1onc(-c2ccccc2Cl)c1C(=O)N(C)c1ccc(Cl)cc1
Population Apoptotic (%) [1]: 60%
Population Fragmented Nuclei (%) [1]: 17%
Population Healthy Nuclei (%) [1]: 68%
Population Hoechst High Intensity Objects (%) [1]: 7%
Population Membrane Permeable-Phenotype (%) [1]: 0%
Population Mitochondria Different-Phenotype (%) [1]: 7%
Population Mitotic Cells (%) [1]: 39%
Population Normal (%) [1]: 92%
Population Pyknosed Nuclei (%) [1]: 13%
Population Tubulin-Different-Phenotype (%) [1]: 23%
Total Cell Count [1]: 178
Population Apoptotic (%) [2]: 35%
Population Fragmented Nuclei (%) [2]: 22%
Population Healthy Nuclei (%) [2]: 50%
Population Hoechst High Intensity Objects (%) [2]: 9%
Population Membrane Permeable-Phenotype (%) [2]: 6%
Population Mitochondria Different-Phenotype (%) [2]: 8%
Population Mitotic Cells (%) [2]: 65%
Population Normal (%) [2]: 90%
Population Pyknosed Nuclei (%) [2]: 27%
Population Tubulin-Different-Phenotype (%) [2]: 63%
Total Cell Count [2]: 161
Population Apoptotic (%) [3]: 36%
Population Fragmented Nuclei (%) [3]: 16%
Population Healthy Nuclei (%) [3]: 70%
Population Hoechst High Intensity Objects (%) [3]: 2%
Population Membrane Permeable-Phenotype (%) [3]: 2%
Population Mitochondria Different-Phenotype (%) [3]: 6%
Population Mitotic Cells (%) [3]: 63%
Population Normal (%) [3]: 97%
Population Pyknosed Nuclei (%) [3]: 13%
Population Tubulin-Different-Phenotype (%) [3]: 29%
Total Cell Count [3]: 144
Population Apoptotic (%) [4]: 37%
Population Fragmented Nuclei (%) [4]: 24%
Population Healthy Nuclei (%) [4]: 48%
Population Hoechst High Intensity Objects (%) [4]: 3%
Population Membrane Permeable-Phenotype (%) [4]: 5%
Population Mitochondria Different-Phenotype (%) [4]: 11%
Population Mitotic Cells (%) [4]: 62%
Population Normal (%) [4]: 96%
Population Pyknosed Nuclei (%) [4]: 27%
Population Tubulin-Different-Phenotype (%) [4]: 64%
Total Cell Count [4]: 151
Population Apoptotic (%) [5]: 44%
Population Fragmented Nuclei (%) [5]: 18%
Population Healthy Nuclei (%) [5]: 65%
Population Hoechst High Intensity Objects (%) [5]: 7%
Population Membrane Permeable-Phenotype (%) [5]: 0%
Population Mitochondria Different-Phenotype (%) [5]: 1%
Population Mitotic Cells (%) [5]: 55%
Population Normal (%) [5]: 92%
Population Pyknosed Nuclei (%) [5]: 16%
Population Tubulin-Different-Phenotype (%) [5]: 16%
Total Cell Count [5]: 178
Population Apoptotic (%) [6]: 39%
Population Fragmented Nuclei (%) [6]: 22%
Population Healthy Nuclei (%) [6]: 54%
Population Hoechst High Intensity Objects (%) [6]: 12%
Population Membrane Permeable-Phenotype (%) [6]: 8%
Population Mitochondria Different-Phenotype (%) [6]: 4%
Population Mitotic Cells (%) [6]: 60%
Population Normal (%) [6]: 87%
Population Pyknosed Nuclei (%) [6]: 23%
Population Tubulin-Different-Phenotype (%) [6]: 56%
Total Cell Count [6]: 182
Population Apoptotic (%) [7]: 20%
Population Fragmented Nuclei (%) [7]: 16%
Population Healthy Nuclei (%) [7]: 76%
Population Hoechst High Intensity Objects (%) [7]: 2%
Population Membrane Permeable-Phenotype (%) [7]: 1%
Population Mitochondria Different-Phenotype (%) [7]: 4%
Population Mitotic Cells (%) [7]: 80%
Population Normal (%) [7]: 97%
Population Pyknosed Nuclei (%) [7]: 7%
Population Tubulin-Different-Phenotype (%) [7]: 32%
Total Cell Count [7]: 134
Population Apoptotic (%) [8]: 54%
Population Fragmented Nuclei (%) [8]: 21%
Population Healthy Nuclei (%) [8]: 55%
Population Hoechst High Intensity Objects (%) [8]: 4%
Population Membrane Permeable-Phenotype (%) [8]: 6%
Population Mitochondria Different-Phenotype (%) [8]: 6%
Population Mitotic Cells (%) [8]: 45%
Population Normal (%) [8]: 95%
Population Pyknosed Nuclei (%) [8]: 23%
Population Tubulin-Different-Phenotype (%) [8]: 59%
Total Cell Count [8]: 149
Population Apoptotic (%) [9]: 76%
Population Fragmented Nuclei (%) [9]: 26%
Population Healthy Nuclei (%) [9]: 62%
Population Hoechst High Intensity Objects (%) [9]: 9%
Population Membrane Permeable-Phenotype (%) [9]: 0%
Population Mitochondria Different-Phenotype (%) [9]: 1%
Population Mitotic Cells (%) [9]: 23%
Population Normal (%) [9]: 90%
Population Pyknosed Nuclei (%) [9]: 10%
Population Tubulin-Different-Phenotype (%) [9]: 22%
Total Cell Count [9]: 185
Population Apoptotic (%) [10]: 48%
Population Fragmented Nuclei (%) [10]: 28%
Population Healthy Nuclei (%) [10]: 54%
Population Hoechst High Intensity Objects (%) [10]: 11%
Population Membrane Permeable-Phenotype (%) [10]: 10%
Population Mitochondria Different-Phenotype (%) [10]: 6%
Population Mitotic Cells (%) [10]: 51%
Population Normal (%) [10]: 88%
Population Pyknosed Nuclei (%) [10]: 17%
Population Tubulin-Different-Phenotype (%) [10]: 51%
Total Cell Count [10]: 188
Population Apoptotic (%) [11]: 44%
Population Fragmented Nuclei (%) [11]: 25%
Population Healthy Nuclei (%) [11]: 68%
Population Hoechst High Intensity Objects (%) [11]: 4%
Population Membrane Permeable-Phenotype (%) [11]: 0%
Population Mitochondria Different-Phenotype (%) [11]: 3%
Population Mitotic Cells (%) [11]: 55%
Population Normal (%) [11]: 95%
Population Pyknosed Nuclei (%) [11]: 6%
Population Tubulin-Different-Phenotype (%) [11]: 34%
Total Cell Count [11]: 141
Population Apoptotic (%) [12]: 65%
Population Fragmented Nuclei (%) [12]: 31%
Population Healthy Nuclei (%) [12]: 55%
Population Hoechst High Intensity Objects (%) [12]: 1%
Population Membrane Permeable-Phenotype (%) [12]: 8%
Population Mitochondria Different-Phenotype (%) [12]: 6%
Population Mitotic Cells (%) [12]: 35%
Population Normal (%) [12]: 98%
Population Pyknosed Nuclei (%) [12]: 12%
Population Tubulin-Different-Phenotype (%) [12]: 53%
Total Cell Count [12]: 166
